According to PubChem BioAssay:
Unmarked numbers belong to inactive results.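 Rule for the calls: active = growth inhibition above 25% in both replicates, a cutoff set 3 SD above the mean; inconclusive = above 25% in only one replicate; inactive = the rest.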

experiment: OD615 S. cerevisiae growth inhibition, permissive medium, pilot counter-assay, permissive growth control for S. cerevisiae lifespan shortening project (AID 705); details: OD615, 24 h, at 10 µM, hits give high values
Summary of the method: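 assay system = Saccharomyces cerevisiae strain carrying genetically modified DeaD replicative-lifespan system | medium = SC raffinose/galactose permissive medium | dosing = 10 µM single dose, 0.25% DMSO | schedule = 24 h compound exposure at 30 °C after 4 h pre-growth | measured by = OD at 615 nm | read-out basis = growth inhibition from lowered OD615 after 24 h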

First: CC(=O)Nc1sc(C)c(C)c1CN1CCN(S(=O)(=O)c2ccccc2)CC1
Second: CCN1C(=O)c2ccccc2S(=O)c2ccc(C(=O)N3CCCC3)cc21 (stereo not given)
The growth inhibition of the first is higher: -1.31% for the first, -3.58% for the second.

Compared with `CC(C)CC(=O)Nc1ccc(C(=O)COc2ccc(-c3nnco3)cc2)cc1`, `CCc1ccc(NC(=O)c2ccc3c(c2)C(=O)N(Cc2ccco2)C3=O)cc1` is lower in growth inhibition: -0.165% for the first, -3.35% for the second.

Going from `C=CCSC1=N/C(=C\c2ccc(C)o2)C(=O)S1` to `Cc1ccccc1CSc1nnc(Cn2c(=O)sc3ccccc32)n1C`, the growth inhibition rises from -9.79% to -9.17%.

Going from `Cc1ccc(-c2nn3c(C)nnc3s2)cc1NC(=O)c1ccco1` to `Cn1c(Cn2c(=O)sc3ccccc32)nnc1SCC(=O)NCc1ccccc1Cl`, the growth inhibition falls from 3.94% to -7.92%.

Compared with `CCN(CC)P1(=O)OC(c2cc(OC)c(OC)c(OC)c2)=Nc2c1c(C)nn2-c1ccccc1` (stereo not given), `COc1ccccc1NC(=O)C1=C(C)NC(=O)NC1c1cccc(OC)c1OC` (stereo not given) is higher in growth inhibition: -7.12% for the first, -3.89% for the second.

First: CSC1=NCCN1C(=O)c1ccc(Br)o1
Second: CCOC(=O)C1CCCN(C(=O)c2cn(CC)c3ccc(S(=O)(=O)N(C)C)cc3c2=O)C1 (stereo not given)
The growth inhibition of the first is higher: -2.9% for the first, -5.92% for the second.

Compared with `COc1ccccc1NC(=O)C1C2C=CC3(CN(Cc4cccnc4)C(=O)C13)O2` (stereo not given), `CCCOC(=O)CSC1=C(C#N)C(c2ccccc2Cl)CC(=O)N1` (stereo not given) is lower in growth inhibition: 6% for the first, 1.49% for the second.

`O=C(NCc1ccccn1)C1CC(=O)N(C2CCCC2)C1` (stereo not given) showed a growth inhibition of -5.27%.
